Converted amounts (≈) assume the structure as drawn. The source made the active and inactive calls.
What was measured:
Nakaseomyces glabratus [1] = assay: (§1) Antifungal activity against 2.44 x 10^8 CFU fluconazole-susceptible Candida glabrata isolate 4293 infected neutropenic CD1 mouse disseminated candidiasis model assessed as reduction in kidney tissue fungal burden at 25 mg/kg/day, ip administered 24 hrs post infection measured 7 days post infection by colony count method; assay type: functional, organism-based
How it was run: (§2)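 Male CD1 mice (25 g) made neutropenic with cyclophosphamide 200 mg/kg i.p. on days −4, +1 and +4, then infected i.v. via the lateral tail vein (0.2 ml). Dosing started 24 h post-challenge, once daily for 6 days, 0.2 ml: POS by oral gavage, FLC i.p. On day 7, homogenized kidneys (entire organ) plated on Sabouraud agar; CFU per kidney pair; 7–8 mice per group.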

Nakaseomyces glabratus [2] = assay: as §1, with “1.04” for “2.44”; assay type: functional, organism-based
Nakaseomyces glabratus [3] = assay: Fungistatic activity against Candida glabrata isolate 4198 assessed as 99.9% reduction of initial fungal load at 0.5 times MIC after 48 hrs using colony count method by time-kill method; assay type: functional, organism-based
How it was run: (§3)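 0.5 McFarland suspension from a 48-h plate, diluted 1:10 into MOPS-buffered RPMI 1640 with drug at 0.5× or 8× MIC. Shaken at 35°C; sampled at 0, 2, 4, 8 and 24 h, serially diluted and plated in triplicate on Sabouraud agar for 48 h at 35°C. Detection limit 20 CFU/ml; fungicidal = 99.9% fall from initial inoculum. Each isolate tested at least twice.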

Nakaseomyces glabratus [4] = assay: Fungistatic activity against Candida glabrata isolate 4205 assessed as 99.9% reduction of initial fungal load at 0.5 times MIC after 48 hrs using colony count method by time-kill method; assay type: functional, organism-based; how it was run: as §3
Nakaseomyces glabratus [5] = assay: Fungistatic activity against Candida glabrata isolate 4293 assessed as 99.9% reduction of initial fungal load at 0.5 times MIC after 48 hrs using colony count method by time-kill method; assay type: functional, organism-based; how it was run: as §3
Candida parapsilosis [6] = assay: Fungistatic activity against Candida parapsilosis ATCC 22019 assessed as 99.9% reduction of int initial fungal load at 0.5 times MIC after 48 hrs using colony count method by time-kill method; assay type: functional, organism-based
Nakaseomyces glabratus [7] = assay: Fungistatic activity against Candida glabrata 4370 assessed as 99.9% reduction of int initial fungal load at 0.5 times MIC after 48 hrs using colony count method by time-kill method; assay type: functional, organism-based; how it was run: as §3
Nakaseomyces glabratus [8] = assay: Fungistatic activity against Candida glabrata isolate 4198 assessed as 99.9% reduction of initial fungal load at 8 times MIC after 48 hrs using colony count method by time-kill method; assay type: functional, organism-based; how it was run: as §3
Nakaseomyces glabratus [9] = assay: Fungistatic activity against Candida glabrata isolate 4205 assessed as 99.9% reduction of initial fungal load at 8 times MIC after 48 hrs using colony count method by time-kill method; assay type: functional, organism-based
Nakaseomyces glabratus [10] = assay: Fungistatic activity against Candida glabrata isolate 4293 assessed as 99.9% reduction of initial fungal load at 8 times MIC after 48 hrs using colony count method by time-kill method; assay type: functional, organism-based; how it was run: as §3
Nakaseomyces glabratus [11] = assay: as §1, with “against” for “against 2.44 x 10^8 CFU”, “4205” for “4293”, “30” for “25”, “po” for “ip”; assay type: functional, organism-based; how it was run: as §2
Nakaseomyces glabratus [12] = assay: as §1, with “fluconazole-resistant” for “2.44 x 10^8 CFU fluconazole-susceptible”, “4198” for “4293”, “30” for “25”, “po” for “ip”; assay type: functional, organism-based; how it was run: as §2
Candida parapsilosis [13] = assay: Antifungal activity against Candida parapsilosis ATCC 22019 after 48 hrs by microdilution method; assay type: functional; conditions: Lodderomyces parapsilosis, ATCC 22019, 48 h
How it was run: (§4)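 CLSI M27-A2 broth microdilution. Final ranges: POS, CAS, AMB 0.0078–8.0 μg/ml; FLC 0.125–64 μg/ml. Incubated at 35°C, read at 24 and 48 h by OD490. MIC for POS, FLC, CAS: first concentration giving 50% lower turbidity than control; for AMB: 90% lower. Run in quintuplicate; C. parapsilosis ATCC 22019 as quality control.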

Nakaseomyces glabratus [14] = assay: Antifungal activity against Candida glabrata isolate 4198 after 48 hrs by microdilution method; assay type: functional; conditions: isolate 4198, 48 h; how it was run: as §4
Nakaseomyces glabratus [15] = assay: Antifungal activity against Candida glabrata isolate 4205 after 48 hrs by microdilution method; assay type: functional; how it was run: as §4
Nakaseomyces glabratus [16] = assay: Antifungal activity against Candida glabrata isolate 4293 after 48 hrs by microdilution method; assay type: functional; how it was run: as §4
Nakaseomyces glabratus [17] = assay: Antifungal activity against Candida glabrata isolate 4370 after 48 hrs by microdilution method; assay type: functional; how it was run: as §4
Candida parapsilosis [18] = assay: Fungistatic activity against Candida parapsilosis ATCC 22019 assessed as 99.9% reduction of int initial fungal load at 8 times MIC after 48 hrs using colony count method by time-kill method; assay type: functional, organism-based
Nakaseomyces glabratus [19] = assay: Fungistatic activity against Candida glabrata 4370 assessed as 99.9% reduction of int initial fungal load at 8 times MIC after 48 hrs using colony count method by time-kill method; assay type: functional, organism-based; how it was run: as §3
Nakaseomyces glabratus [20] = assay: as §1, with “1” for “25”; assay type: functional, organism-based
How it was run: (§5)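 Neutropenia induced in male CD1 mice (25 g) with cyclophosphamide 200 mg/kg i.p. on days −4, +1 and +4. Mice were infected i.v. via the tail vein (0.2 ml). Drug was given i.p. at […], starting 24 h post-challenge, for 6 consecutive days. Kidney pairs were homogenized on day 7 and plated on Sabouraud dextrose agar for CFU counts. Groups had 7–8 mice.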

Nakaseomyces glabratus [21] = assay: as §1, with “15” for “25”, “po” for “ip”; assay type: functional, organism-based; how it was run: as §2
Nakaseomyces glabratus [22] = assay: as §1, with “1.04” for “2.44”, “30” for “25”, “po” for “ip”; assay type: functional, organism-based; how it was run: as §2
Nakaseomyces glabratus [23] = assay: as §1, with “1.04” for “2.44”, “1” for “25”; assay type: functional, organism-based; how it was run: as §5
Candida parapsilosis [24] = assay: Antifungal activity against Candida parapsilosis ATCC 22019 after 24 hrs by microdilution method; assay type: functional; conditions: Lodderomyces parapsilosis, ATCC 22019, 24 h
How it was run: (§6)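 CLSI M27-A2 broth microdilution. Final drug ranges were 0.0078–8.0 μg/ml for POS, CAS and AMB, and 0.125–64 μg/ml for FLC. Plates were incubated at 35°C and read by OD490 at 24 h. The MIC was the first concentration giving 50% turbidity reduction versus control (POS, FLC, CAS) or 90% (AMB). Run in quintuplicate.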

Nakaseomyces glabratus [25] = assay: Antifungal activity against Candida glabrata isolate 4198 after 24 hrs by microdilution method; assay type: functional; conditions: isolate 4198, 24 h; how it was run: as §4
Nakaseomyces glabratus [26] = assay: Antifungal activity against Candida glabrata isolate 4205 after 24 hrs by microdilution method; assay type: functional; how it was run: as §4
Nakaseomyces glabratus [27] = assay: Antifungal activity against Candida glabrata isolate 4293 after 24 hrs by microdilution method; assay type: functional; how it was run: as §6
Nakaseomyces glabratus [28] = assay: Antifungal activity against Candida glabrata isolate 4370 after 24 hrs by microdilution method; assay type: functional; how it was run: as §4
Nakaseomyces glabratus [29] = assay: Fungicidal activity against Candida glabrata isolate 4198 assessed as 99.9% reduction of initial fungal load at 8 times MIC after 48 hrs using colony count method by time-kill method; assay type: functional, organism-based; conditions: in the assay text read “after 24 hrs” for “after 48 hrs”
How it was run: (§7)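 Time-kill assay. The inoculum was set to 0.5 McFarland in water and diluted 1:10 into MOPS-buffered RPMI 1640 with drug at 0.5× or 8× MIC, then shaken at 35°C. Samples were taken at 0, 2, 4, 8 and 24 h, serially diluted and plated in triplicate on Sabouraud agar, with 48 h at 35°C. Detection limit was 20 CFU/ml. Fungicidal was defined as a 99.9% drop from the initial inoculum. Each isolate was tested at least twice.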

Nakaseomyces glabratus [30] = assay: Fungicidal activity against Candida glabrata isolate 4205 assessed as 99.9% reduction of initial fungal load at 8 times MIC […] using colony count method by time-kill method; assay type: functional, organism-based; how it was run: as §7
Nakaseomyces glabratus [31] = assay: Fungicidal activity against Candida glabrata isolate 4293 assessed as 99.9% reduction of initial fungal load at 8 times MIC […] using colony count method by time-kill method; assay type: functional, organism-based

SMILES | Activity (Nakaseomyces glabratus [1]) | Activity (Nakaseomyces glabratus [2]) | Activity (Nakaseomyces glabratus [3]) | Activity (Nakaseomyces glabratus [4]) | Activity (Nakaseomyces glabratus [5]) | Activity (Candida parapsilosis [6]) | Activity (Nakaseomyces glabratus [7]) | Activity (Nakaseomyces glabratus [8]) | Activity (Nakaseomyces glabratus [9]) | Activity (Nakaseomyces glabratus [10]) | Activity (Nakaseomyces glabratus [11]) | MIC (Candida parapsilosis [13]) [µg/mL] | MIC (Nakaseomyces glabratus [14]) [µg/mL] | MIC (Nakaseomyces glabratus [15]) [µg/mL] | MIC (Nakaseomyces glabratus [16]) [µg/mL] | MIC (Nakaseomyces glabratus [17]) [µg/mL] | Activity (Candida parapsilosis [18]) | Activity (Nakaseomyces glabratus [19]) | Activity (Nakaseomyces glabratus [20]) | Activity (Nakaseomyces glabratus [23]) | further results
OC(Cn1cncn1)(Cn1cncn1)c1ccc(F)cc1F [FLUCONAZOLE] | Active | inactive | Active | Active | Active | Active | Active | Active | Active | Active | Active | 4 (≈ 13.1 µM) | > 64 | 1 (≈ 3.27 µM) | 32 (≈ 104 µM) | 16 (≈ 52.2 µM) | Active | Active | Active |  | Activity (Nakaseomyces glabratus [12]): inactive
CC[C@@H]([C@H](C)O)n1ncn(-c2ccc(N3CCN(c4ccc(OC[C@@H]5CO[C@@](Cn6cncn6)(c6ccc(F)cc6F)C5)cc4)CC3)cc2)c1=O [POSACONAZOLE] | Active | Active | Active | Active | Active | Active | Active | Active | Active | Active | Active | ≤ 0.03 | 0.5 (≈ 0.713 µM) | ≤ 0.03 | 0.25 (≈ 0.357 µM) | 0.06 (≈ 0.0856 µM) | Active | Active |  | inactive | Activity (Nakaseomyces glabratus [21]): Active; Activity (Nakaseomyces glabratus [22]): Active; Activity (Nakaseomyces glabratus [12]): Active
CC[C@H](C)C[C@H](C)CCCCCCCCC(=O)N[C@H]1C[C@@H](O)[C@@H](NCCN)NC(=O)[C@@H]2[C@@H](O)CCN2C(=O)[C@H]([C@H](O)CCN)NC(=O)[C@H]([C@H](O)[C@@H](O)c2ccc(O)cc2)NC(=O)[C@@H]2C[C@@H](O)CN2C(=O)[C@H]([C@@H](C)O)NC1=O [CASPOFUNGIN] |  |  | Active | Active | Active | Active | Active |  |  |  |  |  |  |  |  |  |  |  | Active | Active | MIC (Candida parapsilosis [24]): 0.25 µg/mL (≈ 0.229 µM); MIC (Nakaseomyces glabratus [25]): 0.25 µg/mL (≈ 0.229 µM); MIC (Nakaseomyces glabratus [26]): 0.25 µg/mL (≈ 0.229 µM); MIC (Nakaseomyces glabratus [27]): ≤ 0.03 µg/mL; MIC (Nakaseomyces glabratus [28]): 0.125 µg/mL (≈ 0.114 µM); Activity (Nakaseomyces glabratus [29]): inactive; Activity (Nakaseomyces glabratus [30]): inactive; Activity (Nakaseomyces glabratus [31]): inactive
C[C@@H]1[C@H](O)[C@@H](C)/C=C/C=C/C=C/C=C/C=C/C=C/C=C/[C@H](O[C@@H]2O[C@H](C)[C@@H](O)[C@H](N)[C@@H]2O)C[C@@H]2O[C@](O)(C[C@@H](O)C[C@@H](O)[C@H](O)CC[C@@H](O)C[C@@H](O)CC(=O)O[C@H]1C)C[C@H](O)[C@H]2C(=O)O [AMPHOTERICIN B] |  |  | Active | Active | Active | Active | Active |  |  |  |  | 1 (≈ 1.08 µM) | 0.5 (≈ 0.541 µM) | 0.5 (≈ 0.541 µM) | 0.5 (≈ 0.541 µM) | 1 (≈ 1.08 µM) | Active | Active | Active | Active | Activity (Nakaseomyces glabratus [29]): Active; Activity (Nakaseomyces glabratus [30]): Active; Activity (Nakaseomyces glabratus [31]): Active

— ChEMBL document CHEMBL1255368, “Posaconazole against Candida glabrata isolates with various susceptibilities to fluconazole” (2008)
